Measured values from ChEMBL document CHEMBL4177701, “A novel series of enoyl reductase inhibitors targeting the ESKAPE pathogens, Staphylococcus aureus and Acinetobacter baumannii” (Bioorg Med Chem, 2018).
≈ marks a conversion by molar mass, not a printed value. Calls of active or inactive are those of the source. The rule behind the calls is not given here.

Columns and labels:
Acinetobacter baumannii [1] = assay: Synergistic antibacterial activity against Acinetobacter baumannii 2208 ATCC 19606 in presence of colistin by checkerboard method; type: functional; details: ATCC 19606 = CIP 70.34 = JCM 6841 2208
Staphylococcus aureus [2] = assay: Antibacterial activity against Staphylococcus aureus RN4220 over-expressing FabI by microbroth dilution method; type: functional
In short: (§1)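 Broth microdilution MIC; reported value is mean of at least two runs, within two-fold experimental uncertainty.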

[3] = tested on: Acinetobacter baumannii ATCC 19606 = CIP 70.34 = JCM 6841; assay: Binding affinity to Acinetobacter baumannii 2208 ATCC 19606 FabI by SPR assay
HepG2 [4] = assay: Cytotoxicity against human HepG2 cells assessed as reduction in cell viability after 24 hrs in presence of 10% FBS by MTT assay; type: cell-based; details: HepG2, 24 h
In short: (§2)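 HepG2 cells in EMEM with either 10% FBS or 0.5% FBS plus 10% Cell-Ess serum replacement. Seeded at 25,000 cells/well and incubated overnight at 37 °C, 5% CO2. Treated 24 h at 100–3 μg/mL, with matched DMSO controls. MTT added for 2 h, formazan extracted in DMSO, absorbance read at 570 nm. Run in duplicate; IC50 taken from the viability plot against the DMSO control.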

Acinetobacter baumannii [5] = assay: Synergistic antibacterial activity against Acinetobacter baumannii 2208 ATCC 19606 assessed as colistin MIC by checkerboard method; type: functional; details: ATCC 19606 = CIP 70.34 = JCM 6841 2208
Staphylococcus aureus [6] = assay: Antibacterial activity against Staphylococcus aureus Newman by microbroth dilution method; type: functional
In short: (§3)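 Microbroth dilution MIC; each value is the mean of at least two runs, within two-fold experimental uncertainty.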

Staphylococcus aureus [7] = assay: Antibacterial activity against methicillin-resistant Staphylococcus aureus subsp. aureus Rosenbach ATCC 43300 by microbroth dilution method; type: functional; in short: as §1
[8] = target: T1, Enoyl-[acyl-carrier-protein] reductase [NADPH] FabI (Staphylococcus aureus, UniProt Q6GI75); assay: Competitive inhibition of Staphylococcus aureus subsp. aureus Rosenbach ATCC 43300 FabI using crotonyl-CoA as substrate in presence of NADPH/NADH after 10 mins by fluorescence assay
T1 sequence (Q6GI75 whole entry): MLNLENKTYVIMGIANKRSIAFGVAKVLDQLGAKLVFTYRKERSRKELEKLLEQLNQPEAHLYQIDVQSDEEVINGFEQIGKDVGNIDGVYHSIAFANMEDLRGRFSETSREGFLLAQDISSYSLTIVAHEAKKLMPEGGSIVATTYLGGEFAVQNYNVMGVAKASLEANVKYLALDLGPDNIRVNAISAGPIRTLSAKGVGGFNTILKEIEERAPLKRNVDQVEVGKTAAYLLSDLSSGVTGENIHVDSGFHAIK

[9] = target: T2, Enoyl-[acyl-carrier-protein] reductase [NADPH] FabI (Staphylococcus aureus) (UniProt Q6GI75); assay: Binding affinity to Staphylococcus aureus subsp. aureus Rosenbach ATCC 43300 FabI by SPR assay
T2 sequence (whole entry): T1 sequence (Q6GI75 whole entry)

Escherichia coli [10] = assay: Antibacterial activity against Escherichia coli BW25113 mutant by microbroth dilution method; type: functional; in short: as §1
Staphylococcus aureus [11] = assay: Antibacterial activity against Staphylococcus aureus RN4220 by microbroth dilution method; type: functional; in short: as §1
[12] = Inhibition of Acinetobacter baumannii 2208 ATCC 19606 FabI using crotonyl-CoA as substrate in presence of NADPH/NADH after 10 mins by fluorescence assay; set-up: species or system Acinetobacter baumannii ATCC 19606 = CIP 70.34 = JCM 6841
In short: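 AbFabI, 200 nM, in 50 mM MES/100 mM NaCl with 200 μM NADH, 0.1 mg/mL BSA and 0.01% triton. Reaction started with 300 μM crotonyl-CoA. NADH fluorescence read at 340/460 nm. Compounds tested at 0.4 nM–200 μM. Initial 10-min slopes were compared with a DMSO no-compound control. At least two independent experiments, each in duplicate; two-fold uncertainty.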

Acinetobacter baumannii [13] = assay: Synergistic antibacterial activity against Acinetobacter baumannii 2208 ATCC 19606 assessed as fractional inhibitory concentration in presence of colistin by checkerboard method; type: functional, ATCC 19606 = CIP 70.34 = JCM 6841 2208
HepG2 [14] = assay: Cytotoxicity against human HepG2 cells assessed as reduction in cell viability after 24 hrs in presence of 0.5% FBS by MTT assay; type: cell-based; details: HepG2, 24 h; in short: as §2
Acinetobacter baumannii [15] = assay: Antibacterial activity against Acinetobacter baumannii 2208 ATCC 19606 by microbroth dilution method; type: functional; details: ATCC 19606 = CIP 70.34 = JCM 6841 2208; in short: as §3
[16] = Competitive inhibition of Acinetobacter baumannii 2208 ATCC 19606 FabI using crotonyl-CoA as substrate in presence of NADPH/NADH after 10 mins by fluorescence assay; set-up: species or system Acinetobacter baumannii ATCC 19606 = CIP 70.34 = JCM 6841
[17] = target: T1, Enoyl-[acyl-carrier-protein] reductase [NADPH] FabI; assay: Inhibition of Staphylococcus aureus subsp. aureus Rosenbach ATCC 43300 FabI using crotonyl-CoA as substrate in presence of NADPH/NADH after 10 mins by fluorescence assay
In short: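 SaFabI enzyme, 300 nM, in 50 mM MES/100 mM NaCl with 200 μM NADPH, 0.1 mg/mL BSA, 0.01% triton; started with 400 μM crotonyl-CoA. NADPH fluorescence at 340/460 nm. Compounds 0.4 nM–200 μM. Slopes over first 10 min compared with DMSO control for % inhibition. At least two independent experiments, each in duplicate. Two-fold experimental uncertainty.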

Escherichia coli [18] = assay: Antibacterial activity against Escherichia coli BW25113 harboring TolC deletion mutant by microbroth dilution method; type: functional; in short: as §1
Acinetobacter baumannii [19] = assay: Synergistic antibacterial activity against MDR Acinetobacter baumannii ATCC BAA-1605 assessed as fold reduction in colistin MIC by checkerboard method; type: functional
Staphylococcus aureus [20] = assay: Selectivity ratio of MIC for Staphylococcus aureus RN4220 over-expressing FabI to MIC for Staphylococcus aureus RN4220; type: functional

Compound | MIC (Acinetobacter baumannii [1]) [µg/mL] | MIC (Staphylococcus aureus [2]) [µg/mL] | Activity [3] | IC50 (HepG2 [4]) [µg/mL] | MIC (Acinetobacter baumannii [5]) [µg/mL] | MIC (Staphylococcus aureus [6]) [µM] | MIC (Staphylococcus aureus [7]) [µg/mL] | Ki [8] [µM] | Activity [9] | MIC (Escherichia coli [10]) [µg/mL] | MIC (Staphylococcus aureus [11]) [µg/mL] | IC50 [12] [µM] | FIC (Acinetobacter baumannii [13]) | IC50 (HepG2 [14]) [µg/mL] | MIC (Acinetobacter baumannii [15]) [µg/mL] | Ki [16] [µM] | IC50 [17] [µM] | MIC (Escherichia coli [18]) [µg/mL] | fold change (FC) (Acinetobacter baumannii [19]) | Selectivity ratio (Staphylococcus aureus [20])
O=C(Cc1ccccc1F)N1CCC(c2ccccc2)C1 (racemic) | 25 | 200 (≈ 706 µM) | Active | 160 | 0.19 | 176 (≈ 50 µg/mL) | 100 (≈ 353 µM) | 1.9 | Active | > 200 | 50 (≈ 176 µM) | 3.9 | 0.25 | 76 | > 200 | 2 | – | – | – | –
COc1ccc(C2CCN(C(=O)Cc3ccc(NC(C)=O)cc3)C2)cc1 (racemic) | – | > 200 | Active | – | – | – | > 200 | > 37.1 | Active | > 200 | – | > 100 | – | – | > 200 | > 50 | > 100 | – | – | –
CC(=O)Nc1ccc(CC(=O)N2CCC(c3nccs3)C2)cc1 (racemic) | – | > 200 | Active | – | – | – | > 200 | > 37.1 | Active | > 200 | – | > 100 | – | – | > 200 | > 50 | > 100 | – | – | –
CC(C)S(=O)(=O)c1ccc(CC(=O)N2CCC(c3ccc4c(c3)OCO4)C2)cc1 (racemic) | – | > 200 | Active | – | – | – | > 200 | > 37.1 | Active | > 200 | – | > 100 | – | – | > 200 | > 50 | > 100 | – | – | –
CC(=O)Nc1ccc(CC(=O)N2CCC(c3ccccc3)C2)cc1 (racemic) | – | > 200 | Active | – | – | – | > 200 | > 37.1 | Active | – | – | > 100 | – | – | > 200 | > 50 | > 100 | > 200 | – | –
O=C(Cc1ccccc1Cl)N1CCC(c2ccccn2)C1 (racemic) | 50 | 200 (≈ 665 µM) | Active | – | 0.39 | 166 (≈ 50 µg/mL) | 200 (≈ 665 µM) | 6.8 | Active | > 200 | 100 (≈ 332 µM) | 30.7 | 0.5 | – | > 200 | 15.4 | – | – | 10 | –
O=C(Cc1cccc(F)c1F)N1CCC(c2ccccc2)C1 (racemic) | 25 | 200 (≈ 664 µM) | Active | 125 | 0.19 | 166 (≈ 50 µg/mL) | 100 (≈ 332 µM) | 2.7 | Active | > 200 | 50 (≈ 166 µM) | 9.3 | 0.25 | 68 | > 200 | 4.7 | – | – | – | –
COc1ccccc1C1CCN(C(=O)/C=C/c2ccc(NC(C)=O)cc2)C1 (racemic) | – | > 200 | Active | – | – | – | > 200 | > 37.1 | Active | > 200 | – | > 100 | – | – | > 200 | > 50 | > 100 | – | – | –
O=C(Cc1c(F)cccc1Cl)N1CCC(c2ccc3c(c2)OCO3)C1 (racemic) | – | – | Active | – | – | 69.1 (≈ 25 µg/mL) | > 200 | 0.7 | Active | > 200 | 25 (≈ 69.1 µM) | > 200 | – | – | > 200 | > 100 | – | – | – | >4
CC(=O)Nc1ccc(CC(=O)N2CCC(c3ccc4c(c3)OCO4)C2)cc1 (racemic) | – | > 200 | Active | – | – | – | > 200 | > 37.1 | Active | > 200 | – | > 100 | – | – | > 200 | > 50 | > 100 | – | – | –
COc1ccccc1C1CCN(C(=O)Cc2c(F)cccc2F)C1 (racemic) | 50 | – | Active | 279 | 0.19 | 151 (≈ 50 µg/mL) | > 200 | 2.1 | Active | > 200 | – | 3 | 0.38 | 65 | > 200 | 1.5 | – | – | – | –
O=C(Cc1c(F)cccc1F)N1CCC(c2ccccc2)C1 (racemic) | 25 | > 200 | Active | 237 | 0.19 | 166 (≈ 50 µg/mL) | > 200 | 0.7 | Active | > 200 | 50 (≈ 166 µM) | 6.9 | 0.25 | > 200 | > 200 | 3.5 | – | – | – | –
